Published values from different studies.
Compare with care: the assays were run in different laboratories.
Target: Calcium/calmodulin-dependent protein kinase type 1B (PNCK, Homo sapiens, UniProt Q6P2M8)

Cc1cnn2ncc(-c3ccnc(N(C)C)n3)c2c1 — remaining binding (binding; 1 µM): 97%
O=C(c1ccc(Nc2ncc(Cl)c(-c3ccc(Cl)s3)n2)cc1)N1CCC(N2CCCC2)CC1 — remaining binding (binding, competition with immobilised ligand; 1 µM): 56%
N#CC1(c2ccccn2)CCN(Cc2cc(C(=O)N3CCCC3)c(=O)n3ccccc23)CC1 — remaining binding (cell-free assay, competition with immobilised ligand; 1 µM): 90%
COc1ncc2cc3ccccc3nc2c1C#N — remaining binding (cell-free assay, competition with immobilised ligand; 5 µM): 95%
O=C(Nc1c[nH]nc1C(=O)NC1CCNCC1)c1cc(F)cc(F)c1 — remaining binding (binding, competition with immobilised ligand; 1 µM): 100%
N[C@@H]1CCN(c2nccc(-c3cnn4ncccc34)n2)C1 — remaining binding (binding; 1 µM): 100%
Nc1ncc2c(n1)-c1c([nH]c3ccc(C#CC4CC4)cc13)CCCC2 — remaining binding (binding, competition with immobilised ligand; 1 µM): 79%
F[C@@H]1CCN(c2nccc(-c3cnn4ncccc34)n2)C1 — remaining binding (binding; 1 µM): 100%
CCCOc1ccc([C@H]2[C@H](C(=O)O)[C@@H](c3ccc4c(c3)OCO4)CN2CC(=O)Nc2c(CC)cccc2CC)cc1 — remaining binding (cell-free assay, competition with immobilised ligand; 1 µM): 77%
FC(F)(F)Oc1cccc(-c2cnc3ccc(-c4ccncc4)nn23)c1 — remaining binding (cell-free assay, competition with immobilised ligand; 5 µM): 100%
O=c1nc(-c2ccccn2)sc2ccccc12 — remaining binding (cell-free assay, competition with immobilised ligand; 1 µM): 56%
O=C(c1ccc(Nc2nccc(-c3cc4ccccc4s3)n2)cc1)N1CCC(N2CCCC2)CC1 — remaining binding (binding, competition with immobilised ligand; 1 µM): 47%
COc1cnc(Nc2cccc(S(N)(=O)=O)c2)nc1N1CCN(c2ccccc2)C(=O)C1 — remaining binding (binding, competition with immobilised ligand; 1 µM): 83%
CC(=O)c1c(NS(C)(=O)=O)c2cc(-c3ccc(Cl)cc3)c(-c3ccc(Cl)cc3Cl)nc2n(C)c1=O — remaining binding (cell-free assay, competition with immobilised ligand; 1 µM): 100%
COc1ccnn2ncc(-c3ccnc(N(C)C)n3)c12 — remaining binding (binding; 1 µM): 100%
Cc1cnc(Nc2ccc(C(=O)N3CCC(N4CCCC4)CC3)cc2)nc1-c1cc2ccccc2s1 — remaining binding (binding, competition with immobilised ligand; 1 µM): 36%
CC1=C(C#N)C(c2ccc3c(c2)c(NC(=O)c2ccccc2C)nn3C)C(C#N)=C(C)N1 — remaining binding (cell-free assay, competition with immobilised ligand; 1 µM): 85%
CN(c1nccc(-c2cnn3ncccc23)n1)C1CC1 — remaining binding (binding; 1 µM): 98%
